Only some compounds are listed: those with a hit (about 4.1% of all), similar ones and a draw of the others.
ATG4B inhibitor = blocks human ATG4B protease cleavage of LC3 substrate. ATG4B cleavage of LC3-PLA2, NBD-HPC fluorescence, 1 h. hit rate 0.51% among 340,000. inhibition, % at 8.33 µM. AID 504462. Q9Y4P1; in the data active means inhibition above about 40%
MC4R antag cAMP = antagonists of human melanocortin 4 receptor (MC4R); P32245; MC4R-expressing cells, MTII-stimulated cAMP, LANCE TR-FRET; inhibition, % at 6.5 µM; hit rate 0.48% among 360,000;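 active means inhibition above its plate's cutoff, the mean of tested wells on that plate plus 3 SD, cut at about 29% in these data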;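 further: 0% = Melanotan II alone and 100% = Melanotan II plus saturating MCL0020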
Target sequence (P32245 whole entry, looked up): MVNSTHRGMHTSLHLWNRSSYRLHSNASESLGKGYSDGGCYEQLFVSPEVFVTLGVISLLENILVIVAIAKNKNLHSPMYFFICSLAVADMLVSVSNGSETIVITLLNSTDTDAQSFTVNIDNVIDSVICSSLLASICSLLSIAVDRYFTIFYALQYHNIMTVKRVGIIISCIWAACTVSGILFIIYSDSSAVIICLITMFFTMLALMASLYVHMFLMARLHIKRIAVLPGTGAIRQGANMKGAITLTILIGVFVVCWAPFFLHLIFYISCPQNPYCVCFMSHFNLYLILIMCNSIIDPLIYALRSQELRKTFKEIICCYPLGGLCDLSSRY
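Assay system: U2OS-MC4R stable cell line; Also added: Melanotan II; Technique: Eu-cAMP/anti-cAMP TR-FRET, emission 671 nm; Times: 30-min compound, 1-h challenge, 1-h detection, room temperature.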
MPTP block = blocks calcium-induced mitochondrial swelling; hit rate 1.4% among 360,000; inhibition, % at 10 µM; isolated mouse mitochondria, Ca2+ swelling absorbance, 30 min; AID 602449;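 active means inhibition of 50% or more, scaled per plate between neutral and stimulator controls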;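 further: 0% = DMSO wells given calcium and 100% = 1 mM EGTA wells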
MC4R barr agon = activates human MC4R beta-arrestin recruitment; AID 540308; U2OS MC4R beta-arrestin complementation, luminescence; percent of melanotan II response, DMSO zero; hit rate 0.98% among 360,000; activation, % at 8.9 µM; P32245;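 active means activation above a per-plate cutoff, the mean activation of sample wells on that plate plus 3 SD, cut at about 8% in these data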
SMARCA2 act = increases SMARCA2 function in MMTV reporter cells; activation, % at 9.1 µM; MG213 cells, MMTV-luciferase reporter, dexamethasone, overnight; hit rate 1% among 370,000; in the data active means activation above about 7.8%;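 further: 0% = vehicle wells and 100% = reference activator wells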
ATG4B conf = confirmation of human ATG4B inhibitors; shares compounds with ATG4B inhibitor; ATG4B protease fluorescent substrate cleavage assay; inhibition, % at 8.33 µM; hit rate 92% among 320; AID 504757; in the data active means inhibition above about 39%
PLA2 counter = PLA2 (human) inhibition in ATG4B counter-screen; shares compounds with ATG4B inhibitor; inhibition, % at 8.33 µM; hit rate 66% among 1,600; purified PLA2, NBD-C6-HPC fluorescence, 45 min; in the data active means inhibition above about 50%
Target sequence (P04054 whole entry, looked up): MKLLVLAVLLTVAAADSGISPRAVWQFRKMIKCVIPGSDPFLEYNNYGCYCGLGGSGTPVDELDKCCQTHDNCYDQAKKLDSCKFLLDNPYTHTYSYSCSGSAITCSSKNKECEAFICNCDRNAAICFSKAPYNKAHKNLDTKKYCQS
cAMP nonselect = counter-screen for MC4R antagonists: nonselective cAMP signaling inhibitors. shares compounds with MC4R antag cAMP. parental U2OS, forskolin cAMP, LANCE TR-FRET. inhibition, % at 6.5 µM. hit rate 26% among 1,600. AID 602193;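 active means mean inhibition over triplicates above the low-control well mean plus 3 SD, set per campaign, cut at about 13% in these data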;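 further: signal is single emission at 671 nm which falls as cellular cAMP rises; 0% = forskolin-stimulated wells and 100% = buffer without forskolin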
MC4R antag conf = human MC4R cAMP antagonism confirmation. shares compounds with MC4R antag cAMP. MC4R-expressing cells, MTII-stimulated cAMP, TR-FRET. inhibition, % at 6.5 µM. hit rate 27% among 1,600. AID 602195; in the data active means inhibition above about 29%;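 further: 0% = agonist stimulated wells alone and 100% = agonist stimulated wells plus saturating reference antagonist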
MC4R barr ag = human MC4R beta-arrestin agonism confirmation; shares compounds with MC4R barr agon; U2OS MC4R beta-arrestin recruitment, luminescence; scaled DMSO 0%, Melanotan II 100%; activation, % at 8.9 µM; hit rate 31% among 2,400;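 active means mean activation across replicates above the hit cutoff set in the earlier primary screen, cut at about 8% in these data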
MOR DOR agonist = OPRM1-OPRD1 heterodimer agonism counter-screen. shares compounds with MC4R barr agon. U2OS PathHunter beta-arrestin, beta-gal luminescence; percent of deltorphin B response, DMSO zero. activation, % at 9.2 µM. hit rate 5.8% among 2,400. AID 602194;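 active means mean activation across replicates exceeds the hit threshold derived in the earlier primary screen, cut at about 18% in these data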;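 further: 100% = deltorphin B at 0.9 µM final and 0% = DMSO alone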
* = called active by the depositor; . = no result given.

SMILES	ATG4B inhibitor	MC4R antag cAMP	MPTP block	MC4R barr agon	SMARCA2 act	PLA2 counter	others
COC(=O)C1CN(Cc2ccc(OC)cc2)CCS(=O)(=O)N1Cc1cn(Cc2ccc(C)cc2)nn1 (stereo not given)	.	.	.	.	-1	.
COc1ccc(-n2c(COc3ccc(C)cc3)nnc2SCC(=O)c2ccc(-c3ccccc3)cc2)cc1	.	.	.	.	0	.
COc1ccccc1NCC(=O)N/N=C/C=C/c1ccccc1	-10	-15	1	-1	-1	.
Cc1c(CCOC(=O)C23CC4(C)CC(C)(CC(C)(C4)C2)C3)sc[n+]1CC(=O)c1ccccc1	47*	-2	-1	17*	-1	47	ATG4B conf=51*;MC4R barr ag=16*;MOR DOR agonist=18
OC1OC2COC(c3ccccc3)OC2C(O)C1O (stereo not given)	.	.	.	.	2	.
Cc1ccccc1/C=C1\CCCc2ccccc2C1=O	53*	2	0	1	4	61*
S=c1[nH]nc(-c2ccccc2)n1/N=C/c1ccc(-c2ccccc2Cl)o1	42*	9	9	12*	-4	58*	MC4R barr ag=-3;MOR DOR agonist=2
O=C(Nc1ccccc1-c1ccccc1)c1ccc(Cl)c([N+](=O)[O-])c1	41*	56*	4	0	1	36	cAMP nonselect=31*;MC4R antag conf=74*
O=C(NC1CCCCN(Cc2ccc(Cl)cc2)C1=O)c1ccc(Cl)cc1Cl (stereo not given)	.	.	.	.	-2	.
C=CCNC(=S)NNC(=O)c1csc(C)c1CC	10	7	-2	0	-2	.
CCOC(=O)CC[C@@H]1CC[C@]2(CCCN(C(=O)C3CCCC3)C2)O1	.	.	.	.	-3	.
COC(=O)[C@]12C[C@H](CC(=O)N3CCN(C(=O)C4CC4)CC3)C(=O)N(Cc3cccc4ccccc34)C1=C[C@H](COCc1ccccc1)O[C@@H]2C	.	.	.	.	-2	.
COC(=O)C(CN)CN1C(=O)c2ccccc2C1=O (stereo not given)	.	.	.	.	-1	.
CCn1cc(C(=O)NCc2cccc(C(F)(F)F)c2)c(=O)c2ccc(C)nc21	53*	3	1	14*	0	50	MC4R barr ag=2;MOR DOR agonist=4
C[C@@H]1CN([C@@H](C)CO)C(=O)CCCn2cc(nn2)CO[C@H]1CN(C)C(=O)Nc1ccc(C(F)(F)F)cc1	.	.	.	.	1	.
O=C1NC(=O)/C(=C\c2ccccc2OCc2ccccc2)S1	47*	39*	20	-1	-2	49	ATG4B conf=59*;cAMP nonselect=0;MC4R antag conf=5
O=C(Nc1nc2ncccn2c1-c1ccccc1)c1ccccc1	.	.	.	.	-1	.
Nc1c(C(=O)Nc2ccccc2F)sc2nc(Cc3ccccc3)cc(C(F)(F)F)c12	66*	111*	3	7	-1	-3	cAMP nonselect=5;MC4R antag conf=-1
O=C(CSc1nnc(COc2ccc(Cl)cc2)n1Cc1ccco1)c1ccccc1F	44*	3	1	22*	-2	34	ATG4B conf=57*;MC4R barr ag=4;MOR DOR agonist=3
CCCCC(CC)CN=C(N)NC(N)=NCCCCCCN=C(N)NC(N)=NCC(CC)CCCC (stereo not given)	69*	69*	-2	3	.	23	ATG4B conf=14;cAMP nonselect=55*;MC4R antag conf=90*
O=C(Oc1cncc(Cl)c1)c1sccc1Cl	98*	33*	2	3	-4	-12	cAMP nonselect=-1;MC4R antag conf=-9
O=c1[nH]c(SCc2nc3c(cnn3-c3ccccc3)c(=O)[nH]2)nc2ccccc12	-2	2	1	1	1	.
CCCC[C@H]1C2CC(OC(=O)NCc3ccc(Cl)cc3)C(C2)[C@H]2CCCCN21 (stereo not given in full)	.	.	.	.	-3	.
CCCCCCCCCCC[N+](C)(C)CC/C=C1/c2ccccc2Sc2ccc(Cl)cc21	47*	36*	-2	21*	.	52*	cAMP nonselect=7;MC4R antag conf=30*;MC4R barr ag=25*;MOR DOR agonist=19*
CCOC(=O)C1=C(c2ccccc2)NC(N)=NC1c1ccc(OCc2ccc(C(=O)OC)cc2)cc1 (stereo not given)	46*	13	6	14*	-1	53*	MC4R barr ag=6;MOR DOR agonist=9
SMILES	ATG4B inhibitor	MC4R antag cAMP	MPTP block	MC4R barr agon	SMARCA2 act	PLA2 counter	others
O=C1N/C(=N\N=C\c2cccs2)SC1Cc1ccc(Cl)cc1 (stereo not given)	43*	-4	3	15*	-2	-1	MC4R barr ag=4;MOR DOR agonist=5
Nc1[nH]c(C(=O)c2ccccc2)c(-c2ccc3ccccc3c2)c1C(=O)NCc1ccc(F)cc1	.	.	.	.	-2	.
O=c1c2ccccc2nc(/C=C/c2ccc(O)cc2)n1CCc1ccccc1	48*	16	-15	15*	-2	48	ATG4B conf=72*;MC4R barr ag=1;MOR DOR agonist=7
Cc1nc(NCCN2CCOCC2)c2oc3ccccc3c2n1	-13	11	-2	-1	2	.
CCNC(=O)C1(C)CCCN(Cc2cccc(Oc3ccccc3)c2)C1 (stereo not given)	.	4	1	0	.	.
Cc1cc(-c2ccccc2)nc(N/N=C/c2ccccc2)n1	-11	11	0	1	1	.
CC1CCN(C(=O)c2ccc3c(c2)NC(=O)/C(=C/c2ccccc2)S3)CC1	56*	35*	2	8.8*	-2	76*	cAMP nonselect=-1;MC4R antag conf=2
CCN(CC)C(=O)CC[C@H]1CC[C@]2(CCCN(Cc3ccc(OC)cc3)C2)O1	.	.	.	.	-2	.
COc1ccc(C)cc1NC(=O)CSc1nnc(COc2ccc(Cl)cc2)n1Cc1ccco1	-21	-1	4	0	-4	.
C#CCOCCOCCOCCNc1nc(N2CCN(C(=O)CCCCCCCCCCNC(=O)[C@H](CCCCN)n3cc(C[C@@H](C)CC)nn3)CC2)nc(N2CCN(C(=O)CCCCCCCCCCNC(=O)[C@H](CCCCN)n3cc(C[C@@H](C)CC)nn3)CC2)n1	80*	75*	-3	0	.	78*	cAMP nonselect=34*;MC4R antag conf=84*
